Structures can show the parent of a compound that is named as a salt.
How the values were obtained:
astrocytes = conditions: in vitro pre-treatment, 25 μM, stimulation with IL1β; ref Galloway et al., 2017; cited from earlier work
[1] = test system: C3 secretion from inflammation-induced astrocytes; assay: C3 secretion; type: cell-based, human
Outline: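 Primary human cortical astrocytes on PLL-coated plates; after 24 h, medium replaced with 50% v/v supernatant from resting or LPS (100 ng/ml) plus CD3/CD28 bead-stimulated PBMC, with test compound or matched DMSO. Screen run twice at single concentrations; titrations at 0–1000 nM (n = 3), IC50 from best-fit curves. Supernatant C3 by ELISA at 24 h, reported as % of stimulated DMSO after unstimulated subtraction.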

[2] = doses over 400 mg/day; ref Utili et al., 1977; cited from earlier work
[3] = test system: secretome of inflammation-induced astrocytes; type: cell-based, human; conditions: SOMAscan, n = 1; for secretion of "toxic astrocyte signature" biomarkers: normalized toxic vs resting astrocytes index
[4] = test system: human induced pluripotent stem cells (iPSCs)-differentiated astrocytes; conditions: pretreatment, in the presence of inflammatory stimuli; ref Colombo et al., 2020; cited from earlier work
[5] = inflammation-induced astrocytes

For `COC(=O)/C=C/C(=O)OC` [DMF, dimethyl fumarate], the “secretion of proinflammatory cytokines and oxidative stress” value (astrocytes) is given as “reduced”, the “C3 secretion by astrocytes” value ([1]; library screen at 100 nM) is given as “not at 100 nM” and the “C3 secretion by astrocytes” value ([1]; library screen at 10 μM) is given as “inhibited”.
In the case of `O=C1CN(/N=C/c2ccc(-c3ccc([N+](=O)[O-])cc3)o2)C(O)=N1` [Dantrolene], the “inhibition of secretion of C3” value ([1]; drug library screen) is listed as 77.7% and the hepatotoxicity [2] is listed as “serious hepatotoxicity”.
For `CC(C)c1cc(-c2n[nH]c(=O)n2-c2ccc3c(ccn3C)c2)c(O)cc1O` [Ganetespib], the “secretion of proteins from astrocytes not activated by inflammatory stimuli” value [3] was “inhibited” and the “secretion of "toxic astrocyte signature" biomarkers” value [3] was “strongly reduced secretion of all biomarkers”.
In the case of `CO[C@H]1C[C@@H]2CC[C@@H](C)[C@@](O)(O2)C(=O)C(=O)N2CCCC[C@H]2C(=O)O[C@H]([C@H](C)C[C@@H]2CC[C@@H](O)[C@H](OC)C2)CC(=O)[C@H](C)/C=C(\C)[C@@H](O)[C@@H](OC)C(=O)[C@H](C)C[C@H](C)/C=C/C=C/C=C/1C` [Rapamycin], the “secretion of "toxic astrocyte signature" biomarkers” value [3] is reported as “did not have potent effect on secretion of most”, the “secretion of CCL20, TNFAIP6 and CFB” value [3, 5] is reported as “elevated” and the “secretion of CCL20 and CCL8” value [3, 5] is reported as “increased”. The “secretion of SERPINA3” value [3, 5] was “failed to inhibit”.
For `CCCCCCCCc1ccc(CCC(N)(CO)CO)cc1` [fingolimod], the “secretion of proinflammatory cytokines” value [4] is listed as “reduced”.
In the case of `CCc1cc(/C(C)=N/OCc2ccc(C3CCCCC3)c(C(F)(F)F)c2)ccc1CN1CC(C(=O)O)C1` [siponimod], the “secretion of proinflammatory cytokines” value [4] is listed as “reduced”.
